FGF22 binding: binders of human FGF22 protein, primary screen, FGF22 synaptogenesis inhibitor project, biophysical, thermal shift, single point; AID 651658, 2012; 340,000 tested, 1.5% active; Fibroblast growth factor 22 (Homo sapiens), Q9HCT0; recombinant FGF22 thermal shift, SYPRO orange fluorescence; percent of sucrose octasulfate shift, DMSO zero; activity (Tm shift, normalised), % at 9.99 µM;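 active = mean Tm shift, scaled 0 neutral to 100 positive control, at about 1.3% or above, every replicate too, limit read from the data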
Target sequence (Q9HCT0 whole entry, looked up): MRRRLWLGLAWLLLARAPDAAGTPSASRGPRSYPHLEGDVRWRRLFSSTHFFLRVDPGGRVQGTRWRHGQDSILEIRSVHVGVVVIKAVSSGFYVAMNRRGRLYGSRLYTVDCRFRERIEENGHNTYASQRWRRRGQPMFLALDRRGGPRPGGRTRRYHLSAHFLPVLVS
Env fusion inh: inhibitors of HIV-1 Env-driven cell-cell fusion, primary screen, HeLa-JRFL effector, CEM21 target cells, luciferase. inhibition, % at 12.3 µM. 360,000 tested, 1.1% active. AID 651610, 2012;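 active = mean replicate inhibition score of at least 50 and every replicate individually at or above 50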;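 note: 0% = plate neutral controls and 100% = maraviroc near 300 nM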
S100A4 inh HTS: inhibitors of S100A4-myosin IIA peptide binding, primary screen, biochemical, fluorescence polarization, TAMRA-MyoIIA peptide; AID 652163, 2013; 360,000 tested, 0.14% active; inhibition, % at 10.7 µM;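 active = mean inhibition of at least 70% across replicates, with every replicate also reaching that level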
Target sequence (P26447 whole entry, looked up): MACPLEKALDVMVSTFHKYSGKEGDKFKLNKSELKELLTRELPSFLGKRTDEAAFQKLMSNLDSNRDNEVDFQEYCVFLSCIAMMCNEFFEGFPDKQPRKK
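Material: human S100A4 monomer with TAMRA-labelled myosin IIA peptide; buffer or medium: HEPES pH 7.2 with CaCl2, KCl, NaCl, DTT, Triton; compound dosing: one concentration per compound; schedule: 5 min incubation before reading; benchmarks: neutral control DMSO, positive control TFP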
CFTR F508del cor: F508del CFTR correction, initial screen, CFBE line, single point | CFBE cells, YFP halide quenching; stimulated with forskolin plus potentiator P3; % fluorescence drop versus neutral controls | activity (quench increase), % at 7.58 µM | 350,000 tested, 0.36% active;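 active = mean added fluorescence quench of at least 8% versus neutral control, with both replicates also reaching 8%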;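 note: cells transiently co-express mutant CFTR-F508del with the halide-sensitive YFP; corrector assay measuring rescue of mutant channel to the surface after 24 h compound exposure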
E-sel inducer: E-selectin induction in HUVECs, primary screen, imaging, HUVEC, immunofluorescence imaging, single point | normalized: neutral wells 0, TNF-alpha wells 100 | activation, % at 7.58 µM | 260,000 tested, 0.37% active;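 active = mean E-selectin-positive cell signal at least 10% of the positive control, reached in at least 60% of replicates, without over 20% cell loss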
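System: HUVEC, human umbilical vein endothelial cells; quantity: 3,000 cells/well; buffer or medium: EGM-2 medium, gelatin-coated wells; dosing: single-point compound dose; detection: immunofluorescence imaging; evaluation: % PE-positive cells; benchmarks: TNF-alpha, DMSO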
An asterisk follows results filed as active; [ ] = another dose, or the depositor's remark. The list is not random: actives were taken first. Their share in the collection is about 2.7%.

C=C1CCN([C@@H](Cc2ccccc2)C(=O)Nc2ccc(OC)cc2)S(=O)(=O)c2ccccc21 was read as FGF22 binding -0.3, Env fusion inh 105.4*, S100A4 inh HTS 21.0, CFTR F508del cor 1.4 and E-sel inducer -0.1.
`C[C@@H]1CN([C@@H](C)CO)C(=O)c2cccc(NC(=O)Nc3ccc(F)cc3)c2O[C@H]1CN(C)C` gave FGF22 binding 0.2, S100A4 inh HTS 15.6, CFTR F508del cor 0.2 and E-sel inducer 0.0.
Screening Cc1ccc(NC2=NCC(=O)N2C2CCCC2)cc1 returned FGF22 binding 43.2*, Env fusion inh -0.3, S100A4 inh HTS 0.2, CFTR F508del cor 1.0 and E-sel inducer -0.2.
For COc1ccc(NC(=O)Nc2ccc3c(c2)CC(=O)N([C@@H](C)CO)C[C@@H](C)[C@H](CN(C)Cc2ccc(C(F)(F)F)cc2)O3)cc1 the results were FGF22 binding 0.0, Env fusion inh 60.5*[16.7 µM], CFTR F508del cor -0.2 and E-sel inducer 0.4.
For O=C(N[C@H]1CC[C@@H](CC(=O)N2CCN(c3ccccc3)CC2)O[C@@H]1CO)c1ccccc1 the results were FGF22 binding -0.1, Env fusion inh 20.0[16.7 µM], S100A4 inh HTS -5.6, CFTR F508del cor -3.1 and E-sel inducer 0.1.
For CCS(=O)(=O)Nc1cccc(C2=NN(C(C)=O)C(c3cccs3)C2)c1 (configuration not stated) the results were FGF22 binding 43.0*, Env fusion inh 20.0, S100A4 inh HTS 0.8 and CFTR F508del cor 0.3.
For CC(C)(C)c1ccc(C#C[C@@H]2C=C[C@H](O)[C@@H](COC(=O)Nc3ccccc3)O2)cc1 the results were FGF22 binding 44.5*, Env fusion inh -18.1, S100A4 inh HTS -16.7, CFTR F508del cor 1.5 and E-sel inducer -0.3.
Screening C[C@H](CO)N1C[C@H](C)[C@@H](CN(C)CC2CCCCC2)OCCCC[C@H](C)Oc2ccc(NC(=O)Nc3cccc4ccccc34)cc2C1=O returned FGF22 binding 1.5*, Env fusion inh -12.5[16.7 µM], S100A4 inh HTS -11.4, CFTR F508del cor 1.4 and E-sel inducer 1.9.
`C[C@H](CO)N1C[C@H](C)[C@H](CN(C)C)Oc2c(NC(=O)Nc3ccc(C(F)(F)F)cc3)cccc2C1=O` gave FGF22 binding -0.1, S100A4 inh HTS -16.5 and CFTR F508del cor -1.8.
For CCCCn1c(N)c(N(CCC(C)C)C(=O)c2ccc3c(c2)OCO3)c(=O)[nH]c1=O the results were FGF22 binding 0.2, Env fusion inh -1.5, S100A4 inh HTS 1.5, CFTR F508del cor -0.9 and E-sel inducer -0.3.
Cc1ccc(NC(=O)c2ccccc2)cc1-n1cnnn1 was read as FGF22 binding 0.4, Env fusion inh 27.6, S100A4 inh HTS -4.1 and CFTR F508del cor 3.2.
For C[C@H](CO)N1C[C@H](C)[C@H](CN(C)S(=O)(=O)c2cccs2)Oc2ccc(NC(=O)Nc3ccc4c(c3)OCO4)cc2C1=O the results were FGF22 binding 0.1, Env fusion inh 46.6[16.7 µM], S100A4 inh HTS -6.5, CFTR F508del cor -1.0 and E-sel inducer -0.2.
Screening CC(C)(C)c1ccc(OCCC(=O)OCC(=O)NC2CCS(=O)(=O)C2)cc1 (configuration not stated) returned FGF22 binding 43.2*, Env fusion inh -2.7, S100A4 inh HTS -2.1, CFTR F508del cor 1.6 and E-sel inducer -0.3.
For CC(=O)N(C)C[C@H]1Oc2ncc(-c3ccc(C#N)cc3)cc2C(=O)N([C@H](C)CO)C[C@H]1C the results were FGF22 binding -0.1, Env fusion inh 8.3[16.7 µM], S100A4 inh HTS -7.9, CFTR F508del cor 2.9 and E-sel inducer 0.4.
Screening C=CCN=c1scc(-c2ccc3c(c2)NC(=O)CO3)n1/N=C(\C)c1ccccn1 returned FGF22 binding 0.2, Env fusion inh inconclusive, S100A4 inh HTS -2.9, CFTR F508del cor 8.7* and E-sel inducer -1.8.
`Cc1cc(C)c(C)c(S(=O)(=O)NCc2ccncc2)c1C` gave FGF22 binding -0.1, Env fusion inh 57.1*, S100A4 inh HTS -3.7 and CFTR F508del cor 2.0.
`CCCN1[C@@H]2c3ccc(C4=CCCCC4)c(=O)n3C[C@H]1[C@H](CO)[C@H]2C(=O)NCC` gave FGF22 binding -0.1, S100A4 inh HTS 4.8, CFTR F508del cor -0.6 and E-sel inducer 0.3.
For COCC(=O)N1CCC2(CC1)CN(C(=O)Cc1ccccc1)[C@H](CO)c1c2c2ccc(OC)cc2n1C the results were FGF22 binding -0.2, S100A4 inh HTS 6.0, CFTR F508del cor 1.9 and E-sel inducer -0.4.
Screening C[C@@H]1CCCCO[C@H](CN(C)S(=O)(=O)c2cccs2)[C@@H](C)CN([C@H](C)CO)C(=O)c2cc(NC(=O)Nc3cccc4ccccc34)ccc2O1 returned FGF22 binding -0.3, Env fusion inh 20.2[16.7 µM], CFTR F508del cor -0.3 and E-sel inducer -0.2.
`Cc1cccc(N2CCN(C(=O)c3cccc(S(=O)(=O)N4CCCCC4)c3)CC2)c1C` gave FGF22 binding 0.0, Env fusion inh 64.2*, S100A4 inh HTS -3.7, CFTR F508del cor 0.5 and E-sel inducer -0.1.
